Measured values: PubChem BioAssay
Active and inactive are the calls of the source.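 Rule for the calls, unless noted: active = Her2 level under about 52% in both replicate screens, with viability over 70% of control (limit read from the data); inconclusive = Her2 under the limit in one screen only, or viability under 70%; inactive = Her2 level above the set limit.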

Assays:
[1] = Her2 expression decrease, cell viability multiplex – SKBR3 breast tumor cells, AlphaScreen, ATP viability, primary screen (AID 461); conditions: SKBR3 Her2 protein level, 18-24 h, measured here: SKBR3 viability, ATP luminescence, at 10 µM;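 for Her2 level: lower value means less Her2 protein in the cells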;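 for viability: percent of carrier control wells set as 100% viability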
[2] = target: Receptor tyrosine-protein kinase erbB-2 (Homo sapiens) (UniProt P04626); assay: as above; conditions: 18-24 h, at 10 µM, stronger effect = lower value
[3] = reduced viability of SK-BR-3 breast cancer cells – cell-based, 24 h, human, pilot screen (AID 572;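 active = viability at or below 10% of carrier control in both of two separate runs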;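 note: compound exposure lasted between 18 and 24 h rather than exactly 24 h; 100% = carrier-treated control wells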); conditions: SK-BR-3 viability, CellTiter-Glo luminescence, at 10 µM, stronger effect = lower value
[4] = HUVEC growth inhibition – cell-based, human, primary screen (AID 575;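 active = viability at or below 30% in both replicate assays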;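 note: 100% = median of untreated cell wells with 0.1% DMSO on each plate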); conditions: HUVEC proliferation, CellTiter-Glo luminescence, 72 h; at 10 µM; stronger effect = lower value
In short: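 system = HUVEC primary cells | amount = 1250 cells/well | buffer or medium = supplemented EBM, 2% fetal bovine serum | dosing = single-point 10 µM, DMSO 0.1% final | times = 72 h compound incubation | detection = CTG luminescence | read-out = % viability relative to median vehicle-well signal on each plate | control set = vehicle and MePR control wells | format = collagen-coated 384-well format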

[5] = H69AR cell proliferation blockers – human, duplicate replicates, primary screen (AID 580;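 active = viability at or under a set limit in both replicates, limit being median viability minus 3 SD, cut at about 48% in these data, passing the limit was not always enough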;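 note: 100% = mean luminescence of untreated wells and 0% = no signal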); conditions: H69AR lung tumor cells viability, ATP luminescence, 72 h; at 10 µM; stronger effect = lower value
[6] = MRP1 drug-resistance reversers in H69AR cells – cell-based, doxorubicin co-treatment, pilot screen (AID 601;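 active = viability loss from added drug above about 55%, and viability with drug at most 40%, in both replicates, limit read from the data, passing the limit was not always enough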); conditions: CellTiter-Glo, 72 h, at 10 µM; for differential viability (reversal): stronger effect = higher value
[7] = yeast transport mutant growth inhibition pilot in 384-well plates, post-Golgi transport modulator project (AID 636; in the data active = inhibition above about 31%); conditions: absorbance 615 nm, about 18 h, stronger effect = higher value
[8] = growth suppression of yeast trafficking mutant, preliminary HTS, modulators of trafficking downstream of Golgi apparatus project, 1536-format plate, OD 615 nm (AID 637; in the data active = inhibition above about 30%); conditions: yeast transport mutant growth, absorbance 615 nm, 18 h; stronger effect = higher value
[9] = H69AR cells + 2 uM doxorubicin, measured here: viability with 2 uM doxorubicin, stronger effect = lower value
[10] = H69AR cells, compound alone cytotoxicity

Receptor tyrosine-protein kinase erbB-2 (Homo sapiens), sequence (P04626 whole entry, looked up): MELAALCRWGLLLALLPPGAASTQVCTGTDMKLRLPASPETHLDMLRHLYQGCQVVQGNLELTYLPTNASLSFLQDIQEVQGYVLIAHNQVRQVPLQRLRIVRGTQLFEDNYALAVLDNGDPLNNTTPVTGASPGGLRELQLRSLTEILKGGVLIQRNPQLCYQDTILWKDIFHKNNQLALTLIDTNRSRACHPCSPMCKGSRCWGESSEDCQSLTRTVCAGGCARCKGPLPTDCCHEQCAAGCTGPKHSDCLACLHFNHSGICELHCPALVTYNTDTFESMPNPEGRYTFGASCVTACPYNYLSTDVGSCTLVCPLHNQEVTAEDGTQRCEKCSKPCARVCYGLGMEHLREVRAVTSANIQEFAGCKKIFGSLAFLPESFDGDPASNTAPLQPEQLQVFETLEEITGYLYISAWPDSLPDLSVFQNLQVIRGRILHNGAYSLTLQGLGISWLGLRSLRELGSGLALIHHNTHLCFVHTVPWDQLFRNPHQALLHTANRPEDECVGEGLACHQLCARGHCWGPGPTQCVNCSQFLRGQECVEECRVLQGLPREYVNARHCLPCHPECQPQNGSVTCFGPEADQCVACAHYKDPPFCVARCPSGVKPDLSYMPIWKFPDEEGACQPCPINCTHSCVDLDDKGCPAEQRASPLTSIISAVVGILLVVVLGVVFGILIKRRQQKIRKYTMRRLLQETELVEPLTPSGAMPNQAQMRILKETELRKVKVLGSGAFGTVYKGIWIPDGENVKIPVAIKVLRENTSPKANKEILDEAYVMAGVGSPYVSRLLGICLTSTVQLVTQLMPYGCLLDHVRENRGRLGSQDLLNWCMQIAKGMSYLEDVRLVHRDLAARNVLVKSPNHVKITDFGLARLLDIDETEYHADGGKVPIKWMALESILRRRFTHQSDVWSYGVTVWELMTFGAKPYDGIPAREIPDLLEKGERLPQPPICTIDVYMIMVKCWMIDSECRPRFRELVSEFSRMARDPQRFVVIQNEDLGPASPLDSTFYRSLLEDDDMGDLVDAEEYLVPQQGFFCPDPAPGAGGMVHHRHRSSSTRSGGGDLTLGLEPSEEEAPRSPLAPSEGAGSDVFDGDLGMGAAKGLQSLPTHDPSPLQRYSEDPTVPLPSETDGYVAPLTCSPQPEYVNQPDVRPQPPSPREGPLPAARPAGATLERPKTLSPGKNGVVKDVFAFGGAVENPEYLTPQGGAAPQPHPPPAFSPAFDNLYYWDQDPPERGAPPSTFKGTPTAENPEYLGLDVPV

Row | SMILES | viability [1] [%] | Her2 level [2] | viability [3] | viability [4] | viability [5] | differential viability (reversal) ([6]; H69AR cells + 2 uM doxorubicin) | viability [6, 9] [%] | viability [6, 10] [%] | inhibition [7] | inhibition [8]
1 | COc1cc(C2C(C(=O)c3ccc(C)o3)=C(O)C(=O)N2c2cc(C)on2)cc(Br)c1O (stereo not given) | 102 | 93% (inactive) | 102% (inactive) | 99.8% (inactive) | 95.7% (inactive) | 8.72% (inactive) | 86.9 | 95.7 | -1.97% (inactive) | -3.49% (inactive)
2 | c1cn(CC2(Cn3ccnc3)COC2)cn1 | 103 | 70.5% (inactive) | 103% (inactive) | 83% (inactive) | 99.7% (inactive) | 12% (inactive) | 87.8 | 99.7 | -3.77% (inactive) | -0.79% (inactive)
3 | CCOC(=O)c1sc(NC(=O)C2CC=CCC2C(=O)O)nc1C (stereo not given) | 105 | 92.5% (inactive) | 105% (inactive) | 100% (inactive) | 98.1% (inactive) | 1.07% (inactive) | 97.1 | 98.1 | -1.04% (inactive) | -1.64% (inactive)
4 | COc1ccc(N2CCN(Cc3nc4ccccc4c(=O)[nH]3)CC2)cc1 | 104 | 98% (inactive) | 104% (inactive) | 92.1% (inactive) | 94.3% (inactive) | -2.54% (inactive) | 96.8 | 94.3 | -3.33% (inactive) | -5.57% (inactive)
5 | Cc1cc(C)n(-c2nc3ccccc3c(=O)n2OCCOc2ccccc2)n1 | 78 | 93% (inactive) | 78% (inactive) | 97.2% (inactive) | 89.6% (inactive) | 10.3% (inactive) | 79.3 | 89.6 | -0.13% (inactive) | -6.07% (inactive)
6 | COc1ccc(C(=O)N2CCCc3ccccc32)cc1 | 87.5 | 94% (inactive) | 87.5% (inactive) | 116% (inactive) | 104% (inactive) | 11.1% (inactive) | 93 | 104 | -4% (inactive) | 5.81% (inactive)
7 | CCC1(C)Cc2c(C#N)c(N)n(-c3ccccc3)c(=O)c2CO1 (stereo not given) | 100 | 106% (inactive) | 100% (inactive) | 104% (inactive) | 109% (inactive) | 19.4% (inactive) | 89.7 | 109 | -0.13% (inactive) | -3.64% (inactive)
8 | O/N=C/c1ccc(OCC(O)COc2ccc(/C=N/O)cc2)cc1 | 89.5 | 112% (inactive) | 89.5% (inactive) | 75.9% (inactive) | 90.1% (inactive) | -1.19% (inactive) | 91.3 | 90.1 | -1.54% (inactive) | 4.83% (inactive)
9 | COCCN1C(=O)c2oc3c(C)cc(C)cc3c(=O)c2C1c1cccc(O)c1 (stereo not given) | 101 | 89.5% (inactive) | 101% (inactive) | 102% (inactive) | 88.1% (inactive) | -2.81% (inactive) | 90.9 | 88.1 | -5.26% (inactive) | -3.23% (inactive)
10 | O=C(Nc1ccccc1C(=O)N1CCCCCC1)c1cccc(S(=O)(=O)N2CCOCC2)c1 | 95.5 | 96% (inactive) | 95.5% (inactive) | 94.1% (inactive) | 95.5% (inactive) | -7.13% (inactive) | 103 | 95.5 | -1.84% (inactive) | -1.45% (inactive)
11 | CCOc1ccc2ccccc2c1/C=N/n1cncn1 | 99.5 | 101% (inactive) | 99.5% (inactive) | 87% (inactive) | 92.3% (inactive) | -11.2% (inactive) | 103 | 92.3 | -5.53% (inactive) | 1.64% (inactive)
12 | CC(C)COC(=O)N(C)c1ccc(C(O)(C(F)(F)F)C(F)(F)F)cc1 | 102 | 95% (inactive) | 102% (inactive) | 93.1% (inactive) | 89.8% (inactive) | 3.42% (inactive) | 86.4 | 89.8 | -2.57% (inactive) | -8.57% (inactive)
13 | COc1ccc(CN2C(=O)c3cccnc3C2Nc2cc(Cl)ccc2OC)cc1 (stereo not given) | 84.5 | 110% (inactive) | 84.5% (inactive) | 85% (inactive) | 93.2% (inactive) | 0.7% (inactive) | 92.5 | 93.2 | 2.67% (inactive) | -1.8% (inactive)
14 | O=c1c2cc(N3CCOCC3)ccc2[nH]c(=S)n1CCCN1CCCC1 | 89 | 78% (inactive) | 89% (inactive) | 86% (inactive) | 100% (inactive) | 14.6% (inactive) | 85.4 | 100 | -5.41% (inactive) | 6.89% (inactive)
15 | COC(=O)c1ccccc1NC(=O)C1CCCCC1C(=O)O (stereo not given) | 103 | 116% (inactive) | 103% (inactive) | 91% (inactive) | 90.3% (inactive) | -1.56% (inactive) | 91.8 | 90.3 | -2.93% (inactive) | -9.52% (inactive)
16 | COc1ccc(C(=O)NCc2ccccc2OC)cc1 | 110 | 100% (inactive) | 110% (inactive) | 93.8% (inactive) | 105% (inactive) | 9.52% (inactive) | 95.8 | 105 | -6.58% (inactive) | -3.17% (inactive)
17 | NC(=O)NC(c1ccccc1)c1ccccc1F (stereo not given) | 91 | 106% (inactive) | 91% (inactive) | 91.6% (inactive) | 105% (inactive) | 6.78% (inactive) | 98.3 | 105 | -0.51% (inactive) | -8% (inactive)
18 | CCc1cc(C(=O)OC)c(NC(=O)CCC(=O)O)s1 | 96.5 | 96% (inactive) | 96.5% (inactive) | 87.6% (inactive) | 107% (inactive) | 17.8% (inactive) | 89.1 | 107 | -2.53% (inactive) | 0% (inactive)
19 | O=C(Nc1ccc2c(c1)OCO2)C(c1ccc(Cl)cc1)N1CCN(C(=O)c2ccco2)CC1 (stereo not given) | 71 | 80.5% (inactive) | 71% (inactive) | 103% (inactive) | 91.4% (inactive) | 6.85% (inactive) | 84.5 | 91.4 | -5.27% (inactive) | 2.3% (inactive)
20 | O=C1C2CC=CCC2C(=O)N1c1ccc(Cc2ccncc2)cc1 (stereo not given) | 88 | 96.5% (inactive) | 88% (inactive) | 83.8% (inactive) | 100% (inactive) | 2.21% (inactive) | 97.8 | 100 | 0.78% (inactive) | -5.74% (inactive)
21 | CCn1c(C(=O)OC)cc2c1ccn2-c1ccc(F)cc1 | 91 | 80.5% (inactive) | 91% (inactive) | 86.1% (inactive) | 83% (inactive) | 7.09% (inactive) | 75.9 | 83 | -5.13% (inactive) | -1.82% (inactive)
22 | Cc1ccc(S(=O)(=O)N(CC(=O)NCc2ccco2)Cc2ccccc2F)cc1 | 92 | 108% (inactive) | 92% (inactive) | 104% (inactive) | 107% (inactive) | 21.3% (inactive) | 85.5 | 107 | -2.67% (inactive) | -5.97% (inactive)
23 | O=C(CN1CCN(c2ncccn2)CC1)Nc1ccccc1-n1cccc1 | 102 | 79% (inactive) | 102% (inactive) | 81.4% (inactive) | 92.9% (inactive) | 2.44% (inactive) | 90.5 | 92.9 | -1.43% (inactive) | -6.83% (inactive)
24 | CCN(C(=O)Cc1c(C(=O)O)[nH]c2ccccc12)c1cc(OC)ccc1OC | 112 | 84% (inactive) | 112% (inactive) | 94.1% (inactive) | 92.7% (inactive) | -2.61% (inactive) | 95.3 | 92.7 | -6.62% (inactive) | 4.5% (inactive)
25 | CCN(C(=O)c1cc2cc3ccc(C)cc3nc2o1)c1ccc(OC)cc1 | 85.5 | 99.5% (inactive) | 85.5% (inactive) | 61% (inactive) | 83.1% (inactive) | -12.9% (inactive) | 96 | 83.1 | -6.27% (inactive) | -6.39% (inactive)
26 | COc1cccc(OC)c1C(=O)n1nc(C)cc1C | 84.5 | 87% (inactive) | 84.5% (inactive) | 110% (inactive) | 98.8% (inactive) | 3.22% (inactive) | 95.5 | 98.8 | 1.18% (inactive) | 4.1% (inactive)
27 | CCC(C)Nc1nc2c(c(=O)n(C)c(=O)n2C)n1Cc1ccc(F)cc1 (stereo not given) | 90.5 | 86.5% (inactive) | 90.5% (inactive) | 88.6% (inactive) | 83.3% (inactive) | -14.3% (inactive) | 97.6 | 83.3 | -5.27% (inactive) | 5.08% (inactive)
28 | O=C(CSc1nnc(-c2ccc(Br)o2)n1Cc1ccccc1)c1ccccc1F | 81.5 | 91% (inactive) | 81.5% (inactive) | 86.3% (inactive) | 64.7% (inactive) | -11.2% (inactive) | 75.9 | 64.7 | 3.11% (inactive) | -2.13% (inactive)
